In PMC3149845 (The Journal of neuroscience : the official journal of the …, 2011):
Entries after “also recorded” stand apart in the source; their conditions may differ. Peptide text beside a SMILES is read from it.

Assays:
Settings in all cases: aspartame 10mM, neotame 1mM, sucralose 2 mM; compared with hTas1R2/hTas1R3
[1] = target: sm(1–567)hTas1R2 + hTas1R3 (Saimiri sciureus, UniProt A3QP08, A682V/A736V/D779S/E587Q/F759L/F793L/I713V/L619P/L692M/M590I/M711T/N698S/S673P/S691G/T687I/T705P/V634L/V653A/V677M/V777A); test: Ca2+ mobilization, chimera receptor; format: cell-based, human/squirrel monkey
[2] = target: T1, h(1–572)smTas1R2 + hTas1R3 (Homo sapiens, UniProt Q8TE23, A658V/A782V/G696S/I595M/I692T/L639V/L764F/L798F/M682V/M697L/P624L/P678S/P710T/Q592E/S703N/S784D/T716M/V687A/V718I/V741A); test: Ca2+ mobilization, chimera receptor; format: cell-based, human/squirrel monkey
T1 sequence (Q8TE23 20-839 Q592E/I595M/P624L/L639V/A658V/P678S/M682V/V687A/I692T/G696S/M697L/S703N/P710T/T716M/V718I/V741A/L764F/A782V/S784D/L798F): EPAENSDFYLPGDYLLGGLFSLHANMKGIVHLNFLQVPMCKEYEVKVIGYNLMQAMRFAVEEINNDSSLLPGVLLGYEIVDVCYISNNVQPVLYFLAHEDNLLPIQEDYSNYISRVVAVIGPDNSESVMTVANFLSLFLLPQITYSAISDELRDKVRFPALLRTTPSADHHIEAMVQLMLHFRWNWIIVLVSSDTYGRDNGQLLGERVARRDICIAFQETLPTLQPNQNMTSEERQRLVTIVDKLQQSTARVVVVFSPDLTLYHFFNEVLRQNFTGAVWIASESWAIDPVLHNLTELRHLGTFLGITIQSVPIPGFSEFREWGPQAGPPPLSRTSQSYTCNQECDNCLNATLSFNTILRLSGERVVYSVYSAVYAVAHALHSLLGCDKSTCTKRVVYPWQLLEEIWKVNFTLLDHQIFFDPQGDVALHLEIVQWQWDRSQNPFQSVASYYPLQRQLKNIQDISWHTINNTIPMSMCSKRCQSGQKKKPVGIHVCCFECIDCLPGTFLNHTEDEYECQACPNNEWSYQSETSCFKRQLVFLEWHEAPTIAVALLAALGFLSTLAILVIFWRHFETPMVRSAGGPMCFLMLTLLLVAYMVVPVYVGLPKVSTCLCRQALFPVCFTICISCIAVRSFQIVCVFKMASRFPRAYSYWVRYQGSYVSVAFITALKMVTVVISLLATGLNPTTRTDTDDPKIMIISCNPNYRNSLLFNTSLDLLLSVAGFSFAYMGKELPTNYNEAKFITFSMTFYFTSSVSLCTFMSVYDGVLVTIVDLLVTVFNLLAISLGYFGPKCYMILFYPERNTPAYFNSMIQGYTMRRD
T1 sequence (Q7RTX0 21-852 partner): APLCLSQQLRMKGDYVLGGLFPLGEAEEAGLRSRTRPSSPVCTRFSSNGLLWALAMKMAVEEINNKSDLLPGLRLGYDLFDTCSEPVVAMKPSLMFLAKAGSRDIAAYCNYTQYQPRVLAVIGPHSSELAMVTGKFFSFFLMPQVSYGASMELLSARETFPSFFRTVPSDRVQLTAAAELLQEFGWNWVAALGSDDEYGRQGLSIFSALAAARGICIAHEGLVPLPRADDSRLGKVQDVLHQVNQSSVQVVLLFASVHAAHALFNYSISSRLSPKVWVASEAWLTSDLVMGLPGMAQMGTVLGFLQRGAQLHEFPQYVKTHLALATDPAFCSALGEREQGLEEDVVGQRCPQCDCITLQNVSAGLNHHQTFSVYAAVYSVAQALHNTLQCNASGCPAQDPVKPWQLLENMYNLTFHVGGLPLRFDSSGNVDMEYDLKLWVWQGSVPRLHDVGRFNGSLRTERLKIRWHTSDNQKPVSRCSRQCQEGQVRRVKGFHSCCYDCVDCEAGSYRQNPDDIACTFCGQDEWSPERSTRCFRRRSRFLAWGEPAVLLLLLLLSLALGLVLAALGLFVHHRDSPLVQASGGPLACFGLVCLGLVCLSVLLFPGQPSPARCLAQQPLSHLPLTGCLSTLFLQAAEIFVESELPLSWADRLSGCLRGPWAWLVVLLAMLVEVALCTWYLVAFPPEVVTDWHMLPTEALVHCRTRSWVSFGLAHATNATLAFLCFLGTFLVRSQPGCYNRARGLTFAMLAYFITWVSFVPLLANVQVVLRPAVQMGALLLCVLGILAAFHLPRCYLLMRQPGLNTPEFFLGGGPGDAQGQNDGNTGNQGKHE
Summary of the method: (§1)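 HEK293E cells grown at 37°C in Opti-MEM with 5% FBS and seeded at 50,000/well. Cells co-lipofected with Tas1R plasmids and Gα16-gust44 (0.06 μg each per well); medium changed at 20 h, assayed 24 h later. Cells loaded 1 h with Fluo-4 AM in HEPES-buffered HBSS. Tastant added at 30 s; fluorescence (ex 488/em 525 nm) read every 2 s for 150 s more. ΔF/F normalised to human receptor maximal sucralose response; mean ± SEM, three independent experiments.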

hTas1R2:S40T+hTas1R3 = target: T2, hTas1R2:S40T+hTas1R3 (Homo sapiens, UniProt Q8TE23, S40T); test: Ca2+ mobilization, mutated human receptor; format: cell-based
T2 sequence (Q8TE23 20-839 S40T): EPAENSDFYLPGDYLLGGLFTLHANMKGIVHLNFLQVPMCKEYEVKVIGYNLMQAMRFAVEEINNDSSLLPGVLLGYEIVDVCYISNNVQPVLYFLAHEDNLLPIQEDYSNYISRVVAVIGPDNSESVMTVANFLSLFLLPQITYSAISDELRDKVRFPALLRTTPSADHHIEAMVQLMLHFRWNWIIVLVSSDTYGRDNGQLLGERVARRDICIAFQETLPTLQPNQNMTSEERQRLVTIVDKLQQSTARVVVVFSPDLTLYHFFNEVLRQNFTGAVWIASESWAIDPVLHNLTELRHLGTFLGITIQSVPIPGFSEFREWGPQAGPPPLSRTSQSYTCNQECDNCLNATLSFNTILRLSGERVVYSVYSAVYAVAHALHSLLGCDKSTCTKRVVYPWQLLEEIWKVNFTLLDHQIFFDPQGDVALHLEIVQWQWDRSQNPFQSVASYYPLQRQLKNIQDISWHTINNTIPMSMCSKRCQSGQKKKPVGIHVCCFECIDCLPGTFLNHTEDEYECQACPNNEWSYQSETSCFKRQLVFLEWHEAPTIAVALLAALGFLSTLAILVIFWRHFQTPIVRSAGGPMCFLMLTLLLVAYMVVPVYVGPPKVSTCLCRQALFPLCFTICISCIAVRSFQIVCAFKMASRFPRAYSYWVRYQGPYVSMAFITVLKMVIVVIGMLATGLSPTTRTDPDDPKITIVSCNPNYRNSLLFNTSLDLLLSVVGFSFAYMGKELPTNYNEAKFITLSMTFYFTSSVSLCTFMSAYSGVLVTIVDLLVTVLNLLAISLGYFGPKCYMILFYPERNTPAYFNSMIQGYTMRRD
T2 sequence (Q7RTX0 21-852 partner): T1 sequence (Q7RTX0 21-852 partner)
Summary of the method: as §1

| SMILES | calcium response to sweetener [1] | calcium response to sweetener [2] | calcium response to sweetener (hTas1R2:S40T+hTas1R3) |
| --- | --- | --- | --- |
| COC(=O)[C@H](Cc1ccccc1)NC(=O)[C@@H](N)CC(=O)O [aspartame, L-α-aspartly-L-phenylalanine methyl ester] (H-Asp-Phe-OMe) | no responses | significantly reduced responses; also recorded: significant reduction of the response | abolished |
| COC(=O)[C@H](Cc1ccccc1)NC(=O)[C@H](CC(=O)O)NCCC(C)(C)C [neotame] | no responses | significantly reduced responses; also recorded: significant reduction of the response | did not affect significantly |
| OC[C@H]1O[C@H](O[C@]2(CCl)O[C@H](CCl)[C@@H](O)[C@@H]2O)[C@H](O)[C@@H](O)[C@H]1Cl [sucralose] | significant increase of the response | significant reduction of the response | significantly reduced |
